Our source for the Activity, LC50 and zone of inhibition values is ChEMBL document CHEMBL1144116, “Tanikolide, a toxic and antifungal lactone from the marine cyanobacterium Lyngbya majuscula” (J Nat Prod, 1999).

For one data set, the system named is Bacillus subtilis. The data set is described as follows: Antibacterial activity against Bacillus subtilis ATCC 6051 at 100 ug/disk by paper disk agar plate method. Type of data set: functional, organism-based. The method in brief: (§1)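 Paper disk-agar plate diffusion with 6 mm paper disks, each loaded with 100 µg of sample. Activity is read as the diameter of the zone of inhibition around the disk.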

The next data set concerns Pseudomonas aeruginosa. Put plainly: Antibacterial activity against Pseudomonas aeruginosa ATCC 10145 at 100 ug/disk by paper disk agar plate method. The data set is classed as functional, organism-based. The method in brief: as §1
Data set [1] concerns Carassius auratus. Put plainly: Norcotic effect against Carassius auratus at 10 ug/mL after 1 hr. The data set is classed as ADME, organism-based. The conditions noted are these: in vivo. The method in brief: (§2)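 Single goldfish (Carassius auratus) per vessel in 50 mL distilled H2O, with sample dilutions added in 50 µL EtOH. Each fish is observed for 1 h. Samples and controls are run in duplicate.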

The nature of data set [2]: Toxicity against Artemia salina after 24 hrs. The data set is classed as organism-based. The following applies: in vivo, read-out: LD50. The method in brief: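 About 15 hatched Artemia salina in ca. 0.5 mL seawater per well with sample in 50 µL EtOH plus 4.5 mL artificial seawater (total ca. 5 mL), several concentrations, duplicate samples and controls. After 24 h at 28 °C, live and dead shrimp counted under dissecting light microscope.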

Data set [3] has as its system Carassius auratus. The data set is described as follows: Toxicity against Carassius auratus. The data set is classed as organism-based. The conditions noted are these: in vivo. Put shortly: as §2
A further data set has as its system Staphylococcus aureus. The data set is described as follows: Antibacterial activity against Staphylococcus aureus ATCC 12600 at 100 ug/disk by paper disk agar plate method. The data set is classed as functional, organism-based. The method in brief: as §1
The subject of another data set is Biomphalaria glabrata. The data set is described as follows: Molluscicidal activity against Biomphalaria glabrata at 10 mg/mL after 24 hrs. Type of data set: functional. The conditions noted are these: read-out: LD50 (the source's name). Put shortly:
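Test snails: Biomphalaria glabrata. Sample stock solutions (10 mg/mL in EtOH) diluted in 10 mL distilled H2O. Snails observed after 24 h and scored dead when no heart beat was detected by dissecting light microscopy.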

A further data set has as its system Escherichia coli. The data set is described as follows: Antibacterial activity against Escherichia coli ATCC 11775 at 100 ug/disk by paper disk agar plate method. The data set is classed as functional, organism-based. The method in brief:
as §1

For data set [4], the system named is Salmonella enterica subsp. enterica. The data set is described as follows: Antibacterial activity against Salmonella choleraesuis subsp. choleraesuis ATCC 14028 at 100 ug/disk by paper disk agar plate method. The data set is classed as functional, organism-based. The method in brief:
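Standard paper sensitivity disk-agar plate method with 6 mm disks. Read-out is the diameter of the inhibition zone around the disk.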

The test system of another data set is Candida albicans. The data set is described as follows: Antifungal activity against Candida albicans ATCC 14053 at 100 ug/disk by paper disk agar plate method. Type of data set: functional. Put shortly: as §1

Values after ≈ are worked out from the molar mass of the structure shown. Active and inactive are the calls of the source. No cut-off for these calls is given here.

With `CCCCCCCCCCC[C@]1(CO)CCCC(=O)O1` [TANIKOLIDE], the result (in the data set on Bacillus subtilis; with Pseudomonas aeruginosa; in the data set with Staphylococcus aureus; with Escherichia coli; in data set [4]) was inactive. The Activity entry is reported as “Toxic” in the data set with Carassius auratus [1] and “Non-toxic” in the data set on Carassius auratus [3]. For the same compound, the LC50 at 24 h in data set [2] amounted to 3.6 µg/mL (≈ 12.7 µM). For the same compound, the LC50 in the data set on Biomphalaria glabrata came out at 9 µg/mL (≈ 31.6 µM). In the data set on Candida albicans (read-out: IZ), the zone of inhibition at 100 µg/disc is 13 mm.
As to `CCCCCCCCC[C@@]1(CO)CC[C@@H](C)C(=O)O1`, the result (with Bacillus subtilis; with Pseudomonas aeruginosa; with Staphylococcus aureus; with Escherichia coli; in [4]; in the data set with Candida albicans) was inactive.
